PGC1a Ac signal – compounds raising PGC1a acetylation signal, primary screen, PGC1a modulator project, cell-based, U2OS, AlphaScreen, signal-increasing mode; overnight; activation, % at 15.6 µM; hit rate 0.21% among 350,000; AID 651723, 2012;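 active = every replicate reaching activation of at least 50%, whatever the mean replicate activation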;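 also: hits raise the AlphaScreen acetylation signal above neutral controls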
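Test system: U2OS cells expressing flag-PGC1a plus GCN5; Amount: 7000 U2OS cells per well; Compound: single test concentration per compound; Incubation: compound overnight at 37 °C, each detection step 1 h RT; Signal: AlphaScreen lysate read.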
The depositor's hits bear a star. Only a selection was taken, and hits are over-represented in it overall.

SMILES	PGC1a Ac signal
O=C(C[C@H]1CC[C@H](NC(=O)NC2CCCCC2)[C@H](CO)O1)NCc1ccc(Cl)cc1	-54
COc1ccc(NC(=O)CSC2CC(=O)N(c3ccc4c(c3)OCCO4)C2=O)cc1 (configuration not stated)	55*
CCn1c(=O)c2c(cnn2C)c2ccccc21	-30
CCCCOP(=O)(c1ccc(N(C)C)cc1)C(O)c1ccc(OC)cc1 (configuration not stated)	-82
CCOC(=O)CCc1c(C)c2ccc(O)cc2oc1=O	74*
C/C=C/c1ccc2c(c1)O[C@@H](CN(C)C(=O)NC(C)C)[C@H](C)CN([C@H](C)CO)S2(=O)=O	-44
CC(C)(C)n1nnnc1CN(Cc1ccc(F)cc1)Cc1ccco1	92*
O=C(COc1ccc(Br)cc1)NCCNC(=O)c1cccnc1	-45
CCCCSc1ccc(NC(=O)c2cccnc2)cc1	70*
C[n+]1c2n(c3ccccc31)N=C(c1cc(C(C)(C)C)c(O)c(C(C)(C)C)c1)CS2	88*
Nc1nc(Nc2ccccc2)nc2ccccc12	52*
O=C(CSc1nnc(-c2ccco2)n1-c1ccccc1)Nc1c(Cl)cc(Cl)cc1C(=O)O	-52
CCOC(=O)C1=C(C)NC(=O)NC1c1ccccc1Cl (configuration not stated)	57*
C[C@@H]1CN([C@@H](C)CO)S(=O)(=O)c2ccc(C#CC3CCCCC3)cc2O[C@H]1CN(C)Cc1cccnc1	-60
COC(=O)c1cccc(NC(=O)CSc2nc3cccnc3n2C)c1	-53
CCOC(=O)C1=C(C)N=C2SC(C(=O)OC)=CC(=O)N2C1c1cccc(OC)c1 (configuration not stated)	-51
O=C(Cc1ccccn1)N[C@@H]1CC[C@@H](CCn2cc(-c3ccccc3)nn2)O[C@H]1CO	133*
COc1ccccc1NC(=O)c1ccc(NC(=O)CNC(=O)c2ccc(OC)c(OC)c2)cc1	71*
CCNC(=S)NNC(=O)c1csc2ccccc12	-59
COc1ccc2c(c1)c1nc3ccccc3nc1n2CC(=O)OC(C)C	-46
O=C(c1ccco1)N1CCN(c2ncnc3scc(-c4cccs4)c23)CC1	-45
O=C(NCc1cccnc1)/C(=C\c1ccc(-c2cccc(Cl)c2)o1)S(=O)(=O)c1ccccc1	76*
O=C(CN1C(=O)C2C3CC(C(Br)C3Br)C2C1=O)OCC(=O)c1cccc([N+](=O)[O-])c1 (configuration not stated)	-76
Cc1noc(/C=C/N(C)C)c1S(=O)(=O)N(C)CC(=O)NC1CCCCC1	-43
CCCNC(=O)CN(C)C(=O)c1n[nH]c2ccccc12	-43
SMILES	PGC1a Ac signal
CNC(=O)COC(=O)c1cc(-c2ccco2)nc2ccccc12	-46
CC(C)CC#Cc1ccc([C@@H]2[C@H](CO)N3CCCCN(S(=O)(=O)Cc4ccccc4)C[C@@H]23)cc1	61*
O=C(CCc1nc2ccccc2c(=O)[nH]1)OCC(=O)N1CCc2ccccc21	-53
COc1ccccc1C(=O)Nc1ccc2c(c1)nc(CCNC(=O)c1ccco1)n2C	115*
C[C@@H]1CN([C@@H](C)CO)C(=O)c2cc(NS(=O)(=O)c3ccc(F)cc3)ccc2O[C@@H]1CN(C)S(=O)(=O)c1ccc(Cl)cc1	-43
COc1ccccc1C#Cc1ccc2c(c1)O[C@@H](CN(C)Cc1cccnc1)[C@H](C)CN([C@H](C)CO)S2(=O)=O	-43
COc1ccc2nc(NCc3cccnc3)sc2c1	-56
C[N+]1(C)CCC(=C2c3ccccc3CC(=O)c3sccc32)CC1	-94
Cc1ccc(NC(=S)c2ccncc2)cc1	66*
CC(C)c1nc2sc3c(NCc4ccco4)ncnc3c2c2c1COC(C)(C)C2	-59
C[C@@H]1CN([C@H](C)CO)C(=O)c2cccc(NC(=O)c3ccc(-c4nccs4)cc3)c2O[C@@H]1CN(C)Cc1ccc(C(=O)Nc2ccccc2N)cc1	-51
O=C(OCc1nc2ccsc2c(=O)[nH]1)c1cccc(S(=O)(=O)N2CCOCC2)c1	-42
O=C(O)COc1ccc(/C=C2/SC(=S)N(Cc3ccccc3)C2=O)cc1	-72
Cc1ccc(-c2cc(C(=O)NCC3CCCO3)c3ccccc3n2)cc1C (configuration not stated)	-46
COc1cc(CN2CC3(CCN(S(=O)(=O)c4cccs4)CC3)c3c(n(C)c4cc(OC)ccc34)[C@H]2CO)cc(OC)c1	63*
O=C1NC2(CCC3(CC2)OCCO3)NN1c1ccccc1	-51
CN(C)CC(O)c1ccc(C=Cc2ccc(Cl)cc2)cc1 (configuration not stated)	-51
CC(=O)c1cccc(-c2ccnc3c2CC(C(=O)NCc2ccco2)O3)c1 (configuration not stated)	52*
COc1cccc(OC)c1NC(=O)C1CCCN1C(=O)NCc1ccccc1 (configuration not stated)	-97
Cc1cccc(-n2c(=O)cc(N3CCN(c4ccc(F)cc4)CC3)[nH]c2=O)c1	-55
N#CC1(NC(=O)Cn2ncc(Cl)c(Cl)c2=O)CCCCC1	98*
O=S(=O)(c1ccc(Br)s1)N1CCN(Cc2ccc3c(c2)OCO3)CC1	-47
CC1=C/C(=N\OS(=O)(=O)c2ccccc2)C(C)=CC1=O	-60
O=C(Nc1cccc2[nH]ncc12)c1ccc(F)cc1	-42
N#C/C(=C(/O)c1ccco1)c1nc2ccccc2[nH]1	61*
SMILES	PGC1a Ac signal
CN(C)C(=O)C[C@H]1CC[C@@H](NC(=O)C2CCC2)[C@H](CO)O1	-46
Cc1cc2cc3c(cc2nc1SCC(=O)OC(C)C)OCCO3	95*
Cc1cccc(C)c1NC(=O)CS(=O)CC(=O)Nc1ccc(F)cc1F (configuration not stated)	57*
CN1c2ccccc2C2(C)CCCC3=Cc4cccc([N+](=O)[O-])c4OC312 (configuration not stated)	69*
CN(C)c1ccc(C(=O)NC2(N3CCC3=O)CCCC2)cc1	-50
CCOC(=O)c1[nH]c2ccc(OC)cc2c1NC(=O)c1ccc2c(c1)OCO2	55*
Cc1ccc(S(=O)(=O)N2CCCCC2C(=O)O)cc1 (configuration not stated)	-41
CSc1n[nH]c(NC(=O)c2c(-c3c(Cl)cccc3Cl)noc2C)n1	-65
COc1ccc(C(=O)N/C(=C/c2cccs2)C(=O)NC(C)(C)C)cc1OC	-67
Cc1ccc(S(=O)(=O)NC2=NCCCCC2)cc1	-46
O=C(CCCc1nc(-c2ccccc2Cl)no1)NCc1cccnc1	98*
O=S(=O)(c1ccccc1)c1ncc(C(F)(F)F)cc1Cl	55*
O=C(Nc1ccc(Nc2ccncc2)cc1)c1ccc([N+](=O)[O-])cc1	70*
C[C@@H]1CN([C@H](C)CO)C(=O)CCCn2nncc2CO[C@H]1CN(C)S(=O)(=O)c1cn(C)cn1	-105
COc1ccc(CCN2C(=O)c3[nH]nc(-c4ccccc4O)c3C2c2ccccc2)cc1OC (configuration not stated)	53*
Cc1ccc(NC(=O)CC2=NC(=O)C(CC(=O)Nc3ccccc3F)S2)cc1 (configuration not stated)	-50
COc1cccc(CN2CCC(CO)(CC3CCCCO3)CC2)c1 (configuration not stated)	-100
O=C(O)c1cccn1Cc1ccccc1F	-54

High-throughput results: PubChem BioAssay, Broad Institute
